Data reported in ChEMBL document CHEMBL1123535, “Thiol addition to quinones: model reactions for the inactivation of thymidylate synthase by 5-p-benzoquinonyl-2'-deoxyuridine 5'-phosphate” (J Med Chem, 1986).
One block for each compound: values may come before it.

Legend:
[1] = biological target: T1, Thymidylate synthase (Homo sapiens, UniProt P04818); test: The rate constant in Acetonitrile and buffered aqueous acetonitrile solution, at 30 degrees C and pH 6.8
Target sequence in this assay (P04818 2-313 limits assumed): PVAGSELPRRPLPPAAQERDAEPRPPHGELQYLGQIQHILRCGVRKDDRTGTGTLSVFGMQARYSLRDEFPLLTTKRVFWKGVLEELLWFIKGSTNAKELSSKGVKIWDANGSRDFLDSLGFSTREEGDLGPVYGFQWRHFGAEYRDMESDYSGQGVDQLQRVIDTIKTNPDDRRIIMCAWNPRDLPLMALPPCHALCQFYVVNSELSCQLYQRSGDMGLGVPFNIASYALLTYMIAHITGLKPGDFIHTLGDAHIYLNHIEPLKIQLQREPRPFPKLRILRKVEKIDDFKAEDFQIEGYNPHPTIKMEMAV

[2] = biological target: T1, Thymidylate synthase
Target sequence in this assay (P04818 2-313 limits assumed): as above

[3] = biological target: T1, Thymidylate synthase; test: Binding affinity against thymidylate synthase
How it was run: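 Thymidylate synthase was inactivated at pH 6.8 and 30 °C, and time-dependent loss of activity was followed. Observed inactivation rate constants, including runs with substrate present (substrate protection), were fitted to 1/kobsd = [Ki[S]/(Km[I]) + Ki/kinact](1/[I]) + 1/kinact to give Ki and kinact. The second-order constant was taken as kinact/Ki.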
Target sequence in this assay (P04818 whole entry): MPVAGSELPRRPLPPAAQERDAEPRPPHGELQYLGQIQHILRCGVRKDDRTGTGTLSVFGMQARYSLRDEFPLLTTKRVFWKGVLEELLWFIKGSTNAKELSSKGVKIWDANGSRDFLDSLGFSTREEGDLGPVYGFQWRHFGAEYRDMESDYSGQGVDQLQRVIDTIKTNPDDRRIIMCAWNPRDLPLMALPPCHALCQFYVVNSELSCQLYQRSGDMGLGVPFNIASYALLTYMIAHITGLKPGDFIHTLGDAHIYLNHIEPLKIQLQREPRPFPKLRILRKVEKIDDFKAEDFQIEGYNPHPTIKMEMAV

[4] = biological target: T1, Thymidylate synthase; test: The rate constant in 75% aqueous Acetonotrileas methyl mercaptoacetate as reagent
Target sequence in this assay (P04818 2-313 limits assumed): as the sequence (P04818 2-313 limits assumed) above

[5] = biological target: T1, Thymidylate synthase; test: The rate constant in 75% aqueous Acetonitrile […] as reagent
Target sequence in this assay (P04818 2-313 limits assumed): as above

[6] = biological target: T1, Thymidylate synthase; test: The rate constant in 70% ethanol
Target sequence in this assay (P04818 2-313 limits assumed): as above

[7] = biological target: T1, Thymidylate synthase; test: The rate constant in Acetonitrile and buffered aqueous acetonitrile solution, at 30 degrees Celsius and pH 8.1
Target sequence in this assay (P04818 2-313 limits assumed): as above

[8] = biological target: T1, Thymidylate synthase; test: The rate constant in Acetonitrile and buffered aqueous acetonitrile solution, at 25 degrees Celsius and pH 7.4
[9] = biological target: T1, Thymidylate synthase; test: The observed rate constant with methyl mercaptoacetate in Acetonitrile and buffered aqueous acetonitrile solution at 1.6 x 10e-4 M concentration of 0.0061 M
How it was run: (§1)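 Quinone nucleoside reacted with excess methyl mercaptoacetate in deoxygenated acetonitrile at […]. Water content was varied by adding known amounts of water to acetonitrile dried over 3-Å sieves. Initial quinone was 7.4×10^-5 to 1.6×10^-4 M, and thiol was varied. Pseudo-first-order kobsd was measured, and k2 came from log kobsd = log k2 + n log[thiol].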

[10] = biological target: T1, Thymidylate synthase; test: The observed rate constant with methyl mercaptoacetate in Acetonitrile and buffered aqueous acetonitrile solution at 1.4 x 10e-4 M concentration of 0.0077; how it was run: as §1
[11] = biological target: T1, Thymidylate synthase; test: The rate constant with methyl mercaptoacetate in Acetonitrile and buffered aqueous acetonitrile solution at concentration of 0.012 M; how it was run: as §1
[12] = biological target: T1, Thymidylate synthase; test: The observed rate constant with methyl mercaptoacetate in Acetonitrile and buffered aqueous acetonitrile solution at 1.6 x 10e-4 M concentration of 0.012 M; how it was run: as §1
[13] = biological target: T1, Thymidylate synthase; test: The observed rate constant with methyl mercaptoacetate in Acetonitrile and buffered aqueous acetonitrile solution at 9.7 x 10e-5 M concentration of 0.0096 M; how it was run: as §1
[14] = biological target: T1, Thymidylate synthase; test: The observed rate constant with methyl mercaptoacetate in Acetonitrile and buffered aqueous acetonitrile solution at 7.4 x 10e-5 M concentration of 0.0039 M; how it was run: as §1
[15] = biological target: T1, Thymidylate synthase; test: The observed rate constant with methyl mercaptoacetate in Acetonitrile and buffered aqueous acetonitrile solution at 9.7 x 10e-5 M concentration of 0.0029 M; how it was run: as §1
[16] = biological target: T1, Thymidylate synthase; test: The observed rate constant with methyl mercaptoacetate in Acetonitrile and buffered aqueous acetonitrile solution at 7.4 x 10e-5 M concentration of 0.00098 M; how it was run: as §1
[17] = biological target: T1, Thymidylate synthase; test: The observed rate constant with methyl mercaptoacetate in Acetonitrile and buffered aqueous acetonitrile solution at 1.6 x 10e-4 M concentration of 0.0036 M; how it was run: as §1
[18] = biological target: T1, Thymidylate synthase; test: The observed rate constant with methyl mercaptoacetate in Acetonitrile and buffered aqueous acetonitrile solution at 1.4 x 10e-4 M concentration of 0.0039; how it was run: as §1
[19] = biological target: T1, Thymidylate synthase; test: The observed rate constant with methyl mercaptoacetate in Acetonitrile and buffered aqueous acetonitrile solution at 7.4 x 10e-5 M concentration of 0.0019 M; how it was run: as §1
[20] = biological target: T1, Thymidylate synthase; test: The observed rate constant with methyl mercaptoacetate in Acetonitrile and buffered aqueous acetonitrile solution at 9.7 x 10e-5 M concentration of 0.0048 M; how it was run: as §1
[21] = biological target: T1, Thymidylate synthase; test: The observed rate constant with methyl mercaptoacetate in Acetonitrile and buffered aqueous acetonitrile solution at 1.6 x 10e-4 M concentration of 0.0015 M; how it was run: as §1
[22] = biological target: T1, Thymidylate synthase; test: The observed rate constant with methyl mercaptoacetate in Acetonitrile and buffered aqueous acetonitrile solution at 1.6 x 10e-4 M concentration of 0.0026 M; how it was run: as §1
[23] = biological target: T1, Thymidylate synthase; test: The rate constant with methyl mercaptoacetate in Acetonitrile and buffered aqueous acetonitrile solution at concentration of 0.0039 M; how it was run: as §1
[24] = biological target: T1, Thymidylate synthase; test: The observed rate constant with methyl mercaptoacetate in Acetonitrile and buffered aqueous acetonitrile solution at 1.4 x 10e-4 M concentration of 0.0020; how it was run: as §1
[25] = biological target: T1, Thymidylate synthase; test: The rate constant with methyl mercaptoacetate in Acetonitrile and buffered aqueous acetonitrile solution at concentration of 0.0077 M; how it was run: as §1
[26] = biological target: T1, Thymidylate synthase; test: The observed rate constant with methyl mercaptoacetate in Acetonitrile and buffered aqueous acetonitrile solution at 9.7 x 10e-5 M concentration of 0.00096 M; how it was run: as §1
[27] = biological target: T1, Thymidylate synthase; test: The rate constant with methyl mercaptoacetate in Acetonitrile and buffered aqueous acetonitrile solution at concentration of 0.00096 M; how it was run: as §1

- k2 [1]: 32000 M⁻¹ s⁻¹
- k cat [2]: 0.065 s⁻¹
- Ki [3]: 2000 nM
Structure (SMILES): O=C1C=CC(=O)C(c2cn([C@H]3C[C@H](O)[C@@H](COP(=O)(O)O)O3)c(=O)[nH]c2=O)=C1

- k2 [6]: 0.14 M⁻¹ s⁻¹
Structure (SMILES): CC1=CC(=O)c2ccccc2C1=O

- k2 [1]: > 760000 M⁻¹ s⁻¹
Structure (SMILES): O=c1ccn([C@H]2C[C@H](O)[C@@H](COP(=O)(O)O)O2)c(=O)[nH]1

- k2 [1]: 2600 M⁻¹ s⁻¹
Structure (SMILES): O=C1C=CC(=O)C(c2ccccc2)=C1

- k obs [9]: 0.00952 s⁻¹
- k obs [10]: 0.0167 s⁻¹
- k2 [11]: 1.7 M⁻¹ s⁻¹
- k obs [12]: 0.0197 s⁻¹
- k obs [13]: 0.00501 s⁻¹
- k obs [14]: 0.0184 s⁻¹
- k obs [15]: 0.00154 s⁻¹
- k obs [16]: 0.00384 s⁻¹
- k obs [17]: 0.00518 s⁻¹
- k obs [18]: 0.00969 s⁻¹
- k obs [19]: 0.00919 s⁻¹
- k obs [20]: 0.0025 s⁻¹
- k obs [21]: 0.00184 s⁻¹
- k obs [22]: 0.00334 s⁻¹
- k2 [23]: 4.7 M⁻¹ s⁻¹
- k obs [24]: 0.00434 s⁻¹
- k2 [25]: 2.3 M⁻¹ s⁻¹
- k obs [26]: 0.000434 s⁻¹
- k2 [27]: 0.53 M⁻¹ s⁻¹
Structure (SMILES): CC(=O)OC[C@H]1O[C@@H](n2cc(C3=CC(=O)C=CC3=O)c(=O)[nH]c2=O)C[C@@H]1OC(C)=O

More lines, now with the values behind:

Structure (SMILES): O=C1C=CC(=O)C(c2cn([C@H]3C[C@H](O)[C@@H](CO)O3)c(=O)[nH]c2=O)=C1
- k2 [4]: > 1000 M⁻¹ s⁻¹
- k2 [5]: 5 M⁻¹ s⁻¹

Structure (SMILES): C=CC(=O)OC
- k2 [7]: 0.11 M⁻¹ s⁻¹

Structure (SMILES): CC1C=CC(=O)O1 (centres undefined)
- k2 [8]: 0.037 M⁻¹ s⁻¹
